ChEMBL document CHEMBL1287651, “Synthesis and in vitro antibacterial activity of fluoroquinolone derivatives containing 3-(N'-alkoxycarbamimidoyl)-4-(alkoxyimino) pyrrolidines” (2010)
≈ marks a conversion by molar mass, not a printed value.

What was measured:
Type in all cases: functional
Enterococcus faecalis [1] = assay: Antibacterial activity against Enterococcus faecalis 08-10 after 18 to 24 hrs by twofold serial dilution method
Method in brief: (§1)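 MIC determined by the standard twofold serial dilution method on agar media, screening against Gram-positive and Gram-negative strains. Levofloxacin and gemifloxacin were run alongside as reference drugs.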

Staphylococcus aureus [2] = assay: Antibacterial activity against Staphylococcus aureus ATCC […] after 18 to 24 hrs by twofold serial dilution method; method in brief: as §1
Streptococcus pneumoniae [3] = assay: Antibacterial activity against Streptococcus pneumoniae 08-4 after 18 to 24 hrs by twofold serial dilution method; method in brief: as §1
Pseudomonas aeruginosa [4] = assay: Antibacterial activity against Pseudomonas aeruginosa 09-33 after 18 to 24 hrs by twofold serial dilution method; method in brief: as §1
[5] = tested on: Staphylococcus epidermidis; assay: Antibacterial activity against methicillin-sensitive Staphylococcus epidermidis 09-3 after 18 to 24 hrs by twofold serial dilution method
Method in brief: (§2)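 Standard twofold serial agar dilution method on agar media for MIC determination. Screened against representative Gram-positive and Gram-negative strains. Levofloxacin and GMFX served as control drugs.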

Pseudomonas aeruginosa [6] = assay: Antibacterial activity against Pseudomonas aeruginosa 09-34 after 18 to 24 hrs by twofold serial dilution method; method in brief: as §1
[7] = tested on: Staphylococcus epidermidis; assay: Antibacterial activity against methicillin-sensitive Staphylococcus epidermidis 09-6 after 18 to 24 hrs by twofold serial dilution method; method in brief: as §2
Escherichia coli [8] = assay: Antibacterial activity against Escherichia coli 08-21 after 18 to 24 hrs by twofold serial dilution method; method in brief: as §1
Streptococcus pneumoniae [9] = assay: Antibacterial activity against Streptococcus pneumoniae 08-2 after 18 to 24 hrs by twofold serial dilution method; method in brief: as §1
[10] = tested on: Staphylococcus epidermidis; assay: Antibacterial activity against methicillin-resistant Staphylococcus epidermidis 09-2 after 18 to 24 hrs by twofold serial dilution method; method in brief: as §2
Staphylococcus aureus [11] = assay: Antibacterial activity against methicillin-sensitive Staphylococcus aureus 08-2 after 18 to 24 hrs by twofold serial dilution method; method in brief: as §2
Pseudomonas aeruginosa [12] = assay: Antibacterial activity against Pseudomonas aeruginosa 09-32 after 18 to 24 hrs by twofold serial dilution method; method in brief: as §1
Escherichia coli [13] = assay: Antibacterial activity against Escherichia coli ATCC 25922 after 18 to 24 hrs by twofold serial dilution method; method in brief: as §1
Enterococcus faecium [14] = assay: Antibacterial activity against Enterococcus faecium 08-2 after 18 to 24 hrs by twofold serial dilution method; method in brief: as §1
Klebsiella pneumoniae [15] = assay: Antibacterial activity against Klebsiella pneumoniae 09-23 after 18 to 24 hrs by twofold serial dilution method; method in brief: as §1
Klebsiella pneumoniae [16] = assay: Antibacterial activity against Klebsiella pneumoniae 09-21 after 18 to 24 hrs by twofold serial dilution method; method in brief: as §1
Klebsiella pneumoniae [17] = assay: Antibacterial activity against Klebsiella pneumoniae 09-22 after 18 to 24 hrs by twofold serial dilution method; method in brief: as §1
Enterococcus faecalis [18] = assay: Antibacterial activity against Enterococcus faecalis 08-12 after 18 to 24 hrs by twofold serial dilution method; method in brief: as §1
Staphylococcus aureus [19] = assay: Antibacterial activity against methicillin-resistant Staphylococcus aureus 08-1 after 18 to 24 hrs by twofold serial dilution method; method in brief: as §2
[20] = tested on: Staphylococcus epidermidis; assay: Antibacterial activity against methicillin-resistant Staphylococcus epidermidis 09-3 after 18 to 24 hrs by twofold serial dilution method; method in brief: as §2
Escherichia coli [21] = assay: Antibacterial activity against Escherichia coli 08-22 after 18 to 24 hrs by twofold serial dilution method; method in brief: as §1
Pseudomonas aeruginosa [22] = assay: Antibacterial activity against Pseudomonas aeruginosa ATCC 27853 after 18 to 24 hrs by twofold serial dilution method; method in brief: as §1
Pseudomonas aeruginosa [23] = assay: Antibacterial activity against Pseudomonas aeruginosa 09-35 after 18 to 24 hrs by twofold serial dilution method; method in brief: as §1
Enterococcus faecium [24] = assay: Antibacterial activity against Enterococcus faecium 08-7 after 18 to 24 hrs by twofold serial dilution method; method in brief: as §1
[25] = tested on: Staphylococcus epidermidis; assay: Antibacterial activity against methicillin-resistant Staphylococcus epidermidis 09-4 after 18 to 24 hrs by twofold serial dilution method; method in brief: as §2

| Structure (SMILES) | MIC (Enterococcus faecalis [1]) | MIC (Staphylococcus aureus [2]) | MIC (Streptococcus pneumoniae [3]) | MIC (Pseudomonas aeruginosa [4]) | MIC [5] | MIC (Pseudomonas aeruginosa [6]) | MIC [7] | MIC (Escherichia coli [8]) | MIC (Streptococcus pneumoniae [9]) | MIC [10] | MIC (Staphylococcus aureus [11]) | MIC (Pseudomonas aeruginosa [12]) | MIC (Escherichia coli [13]) | MIC (Enterococcus faecium [14]) | MIC (Klebsiella pneumoniae [15]) | MIC (Klebsiella pneumoniae [16]) | MIC (Klebsiella pneumoniae [17]) | MIC (Enterococcus faecalis [18]) | MIC (Staphylococcus aureus [19]) | MIC (Escherichia coli [21]) | other results |
| --- | --- | --- | --- | --- | --- | --- | --- | --- | --- | --- | --- | --- | --- | --- | --- | --- | --- | --- | --- | --- | --- |
| CCO/N=C1\CN(c2nc3c(cc2F)c(=O)c(C(=O)O)cn3-c2ccc(F)cc2F)CC1/C(N)=N\OC (centres undefined) | > 128 µg/mL | 0.25 µg/mL (≈ 0.482 µM) | 32 µg/mL (≈ 61.7 µM) | > 128 µg/mL | 0.125 µg/mL (≈ 0.241 µM) | > 128 µg/mL | 0.25 µg/mL (≈ 0.482 µM) | > 128 µg/mL | 32 µg/mL (≈ 61.7 µM) | 0.125 µg/mL (≈ 0.241 µM) | 0.25 µg/mL (≈ 0.482 µM) | > 128 µg/mL | 128 µg/mL (≈ 247 µM) | > 128 µg/mL | 32 µg/mL (≈ 61.7 µM) | 0.25 µg/mL (≈ 0.482 µM) | 32 µg/mL (≈ 61.7 µM) | > 128 µg/mL | 0.25 µg/mL (≈ 0.482 µM) | > 128 µg/mL | MIC [20]: 0.25 µg/mL (≈ 0.482 µM); MIC (Pseudomonas aeruginosa [22]): 32 µg/mL (≈ 61.7 µM); MIC (Pseudomonas aeruginosa [23]): > 128 µg/mL; MIC (Enterococcus faecium [24]): > 128 µg/mL; MIC [25]: 0.25 µg/mL (≈ 0.482 µM) |
| CCO/N=C(/N)C1CN(c2nc3c(cc2F)c(=O)c(C(=O)O)cn3-c2ccc(F)cc2F)C/C1=N\OC (centres undefined) | > 128 µg/mL | 0.125 µg/mL (≈ 0.241 µM) | > 128 µg/mL | > 128 µg/mL | 0.125 µg/mL (≈ 0.241 µM) | > 128 µg/mL | 0.25 µg/mL (≈ 0.482 µM) | > 128 µg/mL | > 128 µg/mL | 2 µg/mL (≈ 3.86 µM) | 0.25 µg/mL (≈ 0.482 µM) | > 128 µg/mL | > 128 µg/mL | > 128 µg/mL | > 128 µg/mL | > 128 µg/mL | 32 µg/mL (≈ 61.7 µM) | > 128 µg/mL | 0.25 µg/mL (≈ 0.482 µM) | > 128 µg/mL | MIC [20]: 0.25 µg/mL (≈ 0.482 µM); MIC (Pseudomonas aeruginosa [22]): > 128 µg/mL; MIC (Pseudomonas aeruginosa [23]): > 128 µg/mL; MIC (Enterococcus faecium [24]): > 128 µg/mL; MIC [25]: 0.25 µg/mL (≈ 0.482 µM) |
| CCO/N=C1\CN(c2nc3c(cc2F)c(=O)c(C(=O)O)cn3-c2ccc(F)cc2F)CC1/C(N)=N\OCC (centres undefined) | 128 µg/mL (≈ 240 µM) | 0.06 µg/mL (≈ 0.113 µM) | 128 µg/mL (≈ 240 µM) | 128 µg/mL (≈ 240 µM) | 32 µg/mL (≈ 60.1 µM) | 128 µg/mL (≈ 240 µM) | 32 µg/mL (≈ 60.1 µM) | 128 µg/mL (≈ 240 µM) | 128 µg/mL (≈ 240 µM) | 0.06 µg/mL (≈ 0.113 µM) | 0.06 µg/mL (≈ 0.113 µM) | 128 µg/mL (≈ 240 µM) | 16 µg/mL (≈ 30 µM) | 128 µg/mL (≈ 240 µM) | 128 µg/mL (≈ 240 µM) | 16 µg/mL (≈ 30 µM) | 128 µg/mL (≈ 240 µM) | 128 µg/mL (≈ 240 µM) | 32 µg/mL (≈ 60.1 µM) | 128 µg/mL (≈ 240 µM) | MIC [20]: 0.06 µg/mL (≈ 0.113 µM); MIC (Pseudomonas aeruginosa [22]): 64 µg/mL (≈ 120 µM); MIC (Pseudomonas aeruginosa [23]): 128 µg/mL (≈ 240 µM); MIC (Enterococcus faecium [24]): 128 µg/mL (≈ 240 µM); MIC [25]: 64 µg/mL (≈ 120 µM) |
| CO/N=C1\CN(c2c(F)cc3c(=O)c(C(=O)O)cn(C4CC4)c3c2OC)CC1/C(N)=N\O (centres undefined) | > 128 µg/mL | 0.25 µg/mL (≈ 0.559 µM) | 4 µg/mL (≈ 8.94 µM) | > 128 µg/mL | 0.25 µg/mL (≈ 0.559 µM) | > 128 µg/mL | 0.25 µg/mL (≈ 0.559 µM) | > 128 µg/mL | 4 µg/mL (≈ 8.94 µM) | 0.5 µg/mL (≈ 1.12 µM) | 0.25 µg/mL (≈ 0.559 µM) | 32 µg/mL (≈ 71.5 µM) | > 128 µg/mL | > 128 µg/mL | > 128 µg/mL | > 128 µg/mL | 1 µg/mL (≈ 2.24 µM) | > 128 µg/mL | 0.25 µg/mL (≈ 0.559 µM) | > 128 µg/mL | MIC [20]: 0.25 µg/mL (≈ 0.559 µM); MIC (Pseudomonas aeruginosa [22]): 16 µg/mL (≈ 35.8 µM); MIC (Pseudomonas aeruginosa [23]): 32 µg/mL (≈ 71.5 µM); MIC (Enterococcus faecium [24]): > 128 µg/mL; MIC [25]: 0.25 µg/mL (≈ 0.559 µM) |
| CO/N=C1\CN(c2nc3c(cc2F)c(=O)c(C(=O)O)cn3C2CC2)CC1/C(N)=N\O (centres undefined) | > 128 µg/mL | 1 µg/mL (≈ 2.39 µM) | 2 µg/mL (≈ 4.78 µM) | 8 µg/mL (≈ 19.1 µM) | 128 µg/mL (≈ 306 µM) | 8 µg/mL (≈ 19.1 µM) | 128 µg/mL (≈ 306 µM) | > 128 µg/mL | 2 µg/mL (≈ 4.78 µM) | 1 µg/mL (≈ 2.39 µM) | 1 µg/mL (≈ 2.39 µM) | 8 µg/mL (≈ 19.1 µM) | 128 µg/mL (≈ 306 µM) | > 128 µg/mL | > 128 µg/mL | > 128 µg/mL | 32 µg/mL (≈ 76.5 µM) | 4 µg/mL (≈ 9.56 µM) | 128 µg/mL (≈ 306 µM) | > 128 µg/mL | MIC [20]: 1 µg/mL (≈ 2.39 µM); MIC (Pseudomonas aeruginosa [22]): 4 µg/mL (≈ 9.56 µM); MIC (Pseudomonas aeruginosa [23]): > 128 µg/mL; MIC (Enterococcus faecium [24]): > 128 µg/mL; MIC [25]: 2 µg/mL (≈ 4.78 µM) |
| CCO/N=C1\CN(c2c(F)cc3c(=O)c(C(=O)O)cn(CC)c3c2F)CC1/C(N)=N\OCC (centres undefined) | > 128 µg/mL | 8 µg/mL (≈ 17.2 µM) | > 128 µg/mL | > 128 µg/mL | > 128 µg/mL | > 128 µg/mL | > 128 µg/mL | > 128 µg/mL | > 128 µg/mL | > 128 µg/mL | > 128 µg/mL | > 128 µg/mL | > 128 µg/mL | > 128 µg/mL | > 128 µg/mL | > 128 µg/mL | > 128 µg/mL | > 128 µg/mL | > 128 µg/mL | > 128 µg/mL | MIC (Pseudomonas aeruginosa [22]): > 128 µg/mL; MIC (Pseudomonas aeruginosa [23]): > 128 µg/mL; MIC (Enterococcus faecium [24]): > 128 µg/mL; MIC [25]: > 128 µg/mL |
